Holding throughout (format): functional
In one assay the test system is OVCAR-8. In words: Growth inhibition of human OVCAR8 cells after 48 hrs by SRB assay. The conditions noted are these: OVCAR-8, 48 h. On the technique in general: Sulforhodamine B stains cellular protein and so reports cell mass.
Another assay relates to SNB-75. In words: Growth inhibition of human SNB75 cells after 48 hrs by SRB assay. The conditions noted are these: SNB-75, 48 h.
In another assay the test system is KM12. In words: Growth inhibition of human KM12 cells after 48 hrs by SRB assay. As to conditions: KM12, 48 h.
The subject of assay [1] is Paracentrotus lividus. Kind of assay: Antimitotic activity against sea urchin embryo model assessed as cleavage alteration of fertilized egg compound treated at 8 to 20 mins post-fertilization and 45 to 55 mins prior to first mitotic cycle completion measured 2.5 to 5.5 hrs post-fertilization. Summed up: (§1)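 Fertilized eggs are exposed 8–20 min after fertilization to 2-fold decreasing concentrations. Stocks are 10 mM in DMSO, then diluted 10-fold in 95% EtOH; final DMSO is at most 0.05% and EtOH at most 1%. Embryos are kept as a monolayer, up to 2000 embryos/mL, in filtered seawater at room temperature. The value is the threshold concentration giving cleavage alteration, embryo death before hatching or full mitotic arrest. Duplicates were run.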

The next assay concerns SK-MEL-2. Kind of assay: Growth inhibition of human SK-MEL-2 cells after 48 hrs by SRB assay. The conditions noted are these: SK-MEL-2, 48 h.
A further assay concerns 786-0. In words: Growth inhibition of human 786-0 cells after 48 hrs by SRB assay. As to conditions: 786-0, 48 h.
In assay [2] the test system is Paracentrotus lividus. Kind of assay: Antimitotic activity against sea urchin embryo model assessed as cleavage arrest of fertilized egg compound treated at 8 to 20 mins post-fertilization and 45 to 55 mins prior to first mitotic cycle completion measured 2.5 to 5.5 hrs post-fertilization. Summed up: as §1
A further assay deals with MDA-MB-435. In words: Growth inhibition of human MDA-MB-435 cells after 48 hrs by SRB assay. The conditions noted are these: MDA-MB-435, 48 h.
The test system of another assay is HCT-15. Kind of assay: Growth inhibition of human HCT15 cells after 48 hrs by SRB assay. As to conditions: HCT-15, 48 h.
For a further assay, the system named is Malme-3M. Kind of assay: Growth inhibition of human MALME-3M cells after 48 hrs by SRB assay.
A further assay relates to SK-MEL-28. Kind of assay: Growth inhibition of human SK-MEL-28 cells after 48 hrs by SRB assay. The conditions noted are these: SK-MEL-28, 48 h.

Molecules are shown by their SMILES. Where only a bound is given, the exact number is not on record here.

What is called GI50 is the concentration that inhibits growth by half. Higher therefore signals lower sensitivity of the cells.

Consider `COc1ccc(-c2nn[nH]c2-c2cc(OC)c(OC)c(OC)c2)cc1`, for which the concentration for 50% growth inhibition (GI50) with OVCAR-8, in the assay with SNB-75, in the assay on KM12, with SK-MEL-2, with 786-0 and in the assay on MDA-MB-435 was less than 10 nM in each case. The GI50 in the assay with HCT-15 is less than 10 nM. Besides, the results for the EC with Paracentrotus lividus [1] and in the assay with Paracentrotus lividus [2] were 0.005 µM and 0.02 µM, respectively.
As for `COc1ccc(-c2nn[nH]c2-c2cc(OC)c3c(c2OC)OCO3)cc1`, the 50% growth inhibitory concentration (GI50) was 1320 nM with OVCAR-8; 437 nM in the assay on SNB-75; 412 nM with KM12; 766 nM with Malme-3M; 326 nM with SK-MEL-2; 1400 nM in the assay with 786-0. The GI50 is 1780 nM in the assay on SK-MEL-28, 193 nM with MDA-MB-435 and 454 nM in the assay with HCT-15. The EC with Paracentrotus lividus [1] is 0.5 µM; in the assay on Paracentrotus lividus [2], greater than 4 µM.

The values above are taken from ChEMBL document CHEMBL3102739, “Synthesis and antiproliferative activity of conformationally restricted 1,2,3-triazole analogues of combretastatins in the sea urchin embryo model and against human cancer cell lines” (Bioorg Med Chem, 2014).
